Measurements taken from ChEMBL document CHEMBL4373711, “Development of 3,5-Dinitrophenyl-Containing 1,2,4-Triazoles and Their Trifluoromethyl Analogues as Highly Efficient Antitubercular Agents Inhibiting Decaprenylphosphoryl-β-d-ribofuranose 2'-Oxidase” (J Med Chem, 2019).
Converted amounts (≈) assume the structure as drawn. The source made the active and inactive calls. The rule behind the calls is not given here.

Assays:
[1] = Genotoxicity in Salmonella typhimurium TA100 at 30 uM in absence of rat liver S9 fraction by Ames test; format: toxicity; conditions: salmonella enterica subsp. enterica serovar typhimurium, s9, 30 µM
[2] = system: Mycobacterium tuberculosis; test: Antitubercular activity against Mycobacterium tuberculosis H37Rv; format: functional
[3] = Genotoxicity in Salmonella typhimurium TA98 at 30 uM in presence of rat liver S9 fraction by Ames test; format: toxicity, subcellular; conditions: salmonella enterica subsp. enterica serovar typhimurium, s9, 30 µM
How it was run: (§1)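 Microplate fluctuation Ames reverse-mutation test following kit instructions; TA98 detects frameshift and TA100 base-exchange mutations. Compound at 30 µM final with Aroclor-1254-induced rat liver S9 plus cofactors.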

[4] = Genotoxicity in Salmonella typhimurium TA100 at 30 uM in presence of rat liver S9 fraction by Ames test; format: toxicity, subcellular; conditions: salmonella enterica subsp. enterica serovar typhimurium, s9, 30 µM; how it was run: as §1
Mycobacterium kansasii [5] = test: Antimycobacterial activity against Mycobacterium kansasii CNCTC My 235/80 after 7 days; format: functional; conditions: CNCTC My 235/80, 168 h
How it was run: (§2)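 Microdilution in Šula's semisynthetic medium; compounds in DMSO at 32–0.03 µM. Inoculum from 1.0 McFarland suspension diluted 10-4. […] Isoniazid and rifampicin as reference drugs.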

Mycobacterium kansasii [6] = test: Antimycobacterial activity against Mycobacterium kansasii 6509/96 after 14 days; format: functional; conditions: 6509/96, 336 h; how it was run: as §2
Lichtheimia corymbifera = test: Antifungal activity against Lichtheimia corymbifera CCM 8077 at highest concentration measured after 24 to 48 hrs by alamar blue dye based broth microdilution assay; format: functional, organism-based
Serratia marcescens = test: Antibacterial activity against Serratia marcescens at highest concentration measured after 24 to 48 hrs by alamar blue dye based broth microdilution assay; format: functional, organism-based
Candida parapsilosis = test: Antifungal activity against Candida parapsilosis ATCC 22019 CCM 8260 at highest concentration measured after 24 to 48 hrs by alamar blue dye based broth microdilution assay; format: functional, organism-based
A-431 = test: Cytotoxicity against human A431 cells assessed as reduction in cell viability after 48 hrs by CellTiter 96 aqueous one solution assay; format: cell-based; conditions: A-431, 48 h
Mycobacterium kansasii [7] = test: Antimycobacterial activity against Mycobacterium kansasii 6509/96 after 21 days; format: functional; conditions: 6509/96, 504 h; how it was run: as §2
[8] = system: Trichophyton interdigitale; test: Antifungal activity against Trichophyton interdigitale ATCC 9533 CCM 8377 at highest concentration measured after 72 to 120 hrs by alamar blue dye based broth microdilution assay; format: functional
Candida tropicalis = test: Antifungal activity against Candida tropicalis ATCC 750 CCM 8264 at highest concentration measured after 24 to 48 hrs by alamar blue dye based broth microdilution assay; format: functional, organism-based
[9] = system: Staphylococcus epidermidis; test: Antibacterial activity against Staphylococcus epidermidis at highest concentration measured after 24 to 48 hrs by alamar blue dye based broth microdilution assay; format: functional, organism-based
Mycobacterium kansasii [10] = test: Antimycobacterial activity against Mycobacterium kansasii 6509/96 after 7 days; format: functional; conditions: 6509/96, 168 h; how it was run: as §2
Pichia kudriavzevii = test: Antifungal activity against Candida krusei ATCC 6258 CCM8271 at highest concentration measured after 24 to 48 hrs by alamar blue dye based broth microdilution assay; format: functional, organism-based
Mycobacterium avium [11] = test: Antimycobacterial activity against Mycobacterium avium CNCTC My 330/88 after 14 days; format: functional; conditions: CNCTC My 330/88, 336 h
How it was run: (§3)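 M. avium was tested by microdilution in Šula's semisynthetic medium, with compounds dissolved in DMSO and serially diluted from 1000 down to 1. Inoculum was a 1.0 McFarland suspension diluted 10-5. Plates were incubated at 37 °C and read at 14 and 21 days. […] Isoniazid and rifampicin served as standards.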

[12] = system: Mycobacterium tuberculosis; test: Antimycobacterial activity against XDR Mycobacterium tuberculosis Praha 131 after 21 days; format: functional; conditions: Praha 131, 504 h
How it was run: (§4)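 M. tuberculosis strains (H37Rv and clinical MDR/XDR isolates) tested by microdilution in Šula's semisynthetic medium. Compounds were dissolved in DMSO and tested at 32 to 0.03 µM in twofold steps. Inoculum was a 1.0 McFarland suspension diluted 10-3. Plates were incubated at 37 °C and read at 14 and 21 days.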

Escherichia coli = test: Antibacterial activity against Escherichia coli ATCC 25922 CCM 3954 at highest concentration measured after 24 to 48 hrs by alamar blue dye based broth microdilution assay; format: functional, organism-based
[13] = system: Mycobacterium tuberculosis; test: Antimycobacterial activity against XDR Mycobacterium tuberculosis Praha 131 after 14 days; format: functional; conditions: Praha 131, 336 h; how it was run: as §4
HepG2 = test: Cytotoxicity against human HepG2 cells assessed as reduction in cell viability after 48 hrs by CellTiter 96 aqueous one solution assay; format: cell-based; conditions: HepG2, 48 h
Staphylococcus aureus [14] = test: Antibacterial activity against methicillin-resistant Staphylococcus aureus subsp. aureus ATCC 43300 CCM 4750 at highest concentration measured after 24 to 48 hrs by alamar blue dye based broth microdilution assay; format: functional, organism-based
Aspergillus flavus = test: Antifungal activity against Aspergillus flavus CCM 8363 at highest concentration measured after 24 to 48 hrs by alamar blue dye based broth microdilution assay; format: functional, organism-based
Mycobacterium kansasii [15] = test: Antimycobacterial activity against Mycobacterium kansasii CNCTC My 235/80 after 21 days; format: functional; conditions: CNCTC My 235/80, 504 h; how it was run: as §2
Aspergillus fumigatus = test: Antifungal activity against Aspergillus fumigatus ATCC 204305 at highest concentration measured after 24 to 48 hrs by alamar blue dye based broth microdilution assay; format: functional, organism-based
[16] = system: Mycobacterium tuberculosis; test: Antimycobacterial activity against Mycobacterium tuberculosis H37Rv CNCTC My 331/88 after 14 days; format: functional; conditions: H37Rv CNCTC My 331/88, 336 h; how it was run: as §4
Mycobacterium kansasii [17] = test: Antimycobacterial activity against Mycobacterium kansasii CNCTC My 235/80 after 14 days; format: functional; conditions: CNCTC My 235/80, 336 h; how it was run: as §2
Mycobacterium avium [18] = test: Antimycobacterial activity against Mycobacterium avium CNCTC My 330/88 after 21 days; format: functional; conditions: CNCTC My 330/88, 504 h; how it was run: as §3
[19] = Cytotoxicity against human A431 cells assessed as cell viability at 30 uM after 48 hrs by CellTiter 96 aqueous one solution assay relative to control; format: cell-based, A-431; conditions: read-out: Activity
How it was run: (§5)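 HepG2 (DMEM, 10% FBS, 1 mM pyruvate) or A431 (DMEM, 10% FBS) seeded 10,000 cells/well, 24 h at 37 °C, 5% CO2, then 30 µM compound for 48 h. MTS reagent 60 min, absorbance 490 nm, background subtracted; 0.1% DMSO vehicle = 100%, 10% SDS = 0% viability.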

Enterococcus faecalis = test: Antibacterial activity against Enterococcus faecalis ATCC 29212 CCM 4224 at highest concentration measured after 24 to 48 hrs by alamar blue dye based broth microdilution assay; format: functional, organism-based
Staphylococcus aureus [20] = test: Antibacterial activity against Staphylococcus aureus subsp. aureus ATCC 29213 CCM 4223 at highest concentration measured after 24 to 48 hrs by alamar blue dye based broth microdilution assay; format: functional, organism-based
[21] = Cytotoxicity against human HepG2 cells assessed as cell viability at 30 uM after 48 hrs by CellTiter 96 aqueous one solution assay relative to control; format: cell-based; conditions: read-out: Activity; how it was run: as §5
Candida albicans = test: Antifungal activity against Candida albicans ATCC 24433 CCM 8320 at highest concentration measured after 24 to 48 hrs by alamar blue dye based broth microdilution assay; format: functional, organism-based
Klebsiella pneumoniae = test: Antibacterial activity against Klebsiella pneumoniae at highest concentration measured after 24 to 48 hrs by alamar blue dye based broth microdilution assay; format: functional, organism-based
[22] = system: Mycobacterium tuberculosis; test: Antimycobacterial activity against Mycobacterium tuberculosis H37Rv CNCTC My 331/88 after 21 days; format: functional; conditions: H37Rv CNCTC My 331/88, 504 h; how it was run: as §4
Pseudomonas aeruginosa = test: Antibacterial activity against Pseudomonas aeruginosa ATCC 27853 CCM 3955 at highest concentration measured after 24 to 48 hrs by alamar blue dye based broth microdilution assay; format: functional, organism-based

SMILES: [N-]=[N+]=[N-].[Na+] [SODIUM AZIDE]
- Activity [1]: Toxic

SMILES: COc1nc2ccc(Br)cc2cc1[C@@H](c1ccccc1)[C@@](O)(CCN(C)C)c1cccc2ccccc12 [BEDAQUILINE]
- MIC [2]: 0.05 µM (≈ 0.0278 µg/mL)

SMILES: O=[N+]([O-])c1cc(-c2nnc(SCc3ccc(Cl)c(Cl)c3)n2Cc2ccccc2)cc([N+](=O)[O-])c1
- Activity [3]: Toxic
- Activity [4]: Non-Toxic
- MIC99 (Mycobacterium kansasii [5]): 0.25 µM (≈ 0.129 µg/mL)
- MIC99 (Mycobacterium kansasii [6]): 0.125 µM (≈ 0.0645 µg/mL)
- Activity (Lichtheimia corymbifera): inactive
- Activity (Serratia marcescens): inactive
- Activity (Candida parapsilosis): inactive
- IC50 (A-431): > 30 µM
- MIC99 (Mycobacterium kansasii [7]): 0.125 µM (≈ 0.0645 µg/mL)
- Activity [8]: inactive
- Activity (Candida tropicalis): inactive
- Activity [9]: inactive
- MIC99 (Mycobacterium kansasii [10]): 0.06 µM (≈ 0.031 µg/mL)
- Activity (Pichia kudriavzevii): inactive
- MIC99 (Mycobacterium avium [11]): 62 µM (≈ 32 µg/mL)
- MIC99 [12]: 0.25 µM (≈ 0.129 µg/mL)
- Activity (Escherichia coli): inactive
- MIC99 [13]: 0.125 µM (≈ 0.0645 µg/mL)
- IC50 (HepG2): > 30 µM
- Activity (Staphylococcus aureus [14]): inactive
- Activity (Aspergillus flavus): inactive
- MIC99 (Mycobacterium kansasii [15]): 0.25 µM (≈ 0.129 µg/mL)
- Activity (Aspergillus fumigatus): inactive
- MIC99 [16]: 0.25 µM (≈ 0.129 µg/mL)
- MIC99 (Mycobacterium kansasii [17]): 0.25 µM (≈ 0.129 µg/mL)
- MIC99 (Mycobacterium avium [18]): 62 µM (≈ 32 µg/mL)
- viability at 48 h, 30 µM [19]: 97%
- Activity (Enterococcus faecalis): inactive
- Activity (Staphylococcus aureus [20]): inactive
- viability at 48 h, 30 µM [21]: 103%
- Activity (Candida albicans): inactive
- Activity (Klebsiella pneumoniae): inactive
- MIC99 [22]: 0.25 µM (≈ 0.129 µg/mL)
- Activity (Pseudomonas aeruginosa): inactive
